# High-throughput results from PubChem.
# AHR act = activators of human aryl hydrocarbon receptor. P35869. AHR-responsive luciferase reporter cells, luminescence. activation, % at 5 µM. actives 2.5% (n = 320,000); in the data active means activation above about 47%;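 further: 0% = vehicle wells and 100% = reference agonist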
# Target sequence (P35869 whole entry, looked up): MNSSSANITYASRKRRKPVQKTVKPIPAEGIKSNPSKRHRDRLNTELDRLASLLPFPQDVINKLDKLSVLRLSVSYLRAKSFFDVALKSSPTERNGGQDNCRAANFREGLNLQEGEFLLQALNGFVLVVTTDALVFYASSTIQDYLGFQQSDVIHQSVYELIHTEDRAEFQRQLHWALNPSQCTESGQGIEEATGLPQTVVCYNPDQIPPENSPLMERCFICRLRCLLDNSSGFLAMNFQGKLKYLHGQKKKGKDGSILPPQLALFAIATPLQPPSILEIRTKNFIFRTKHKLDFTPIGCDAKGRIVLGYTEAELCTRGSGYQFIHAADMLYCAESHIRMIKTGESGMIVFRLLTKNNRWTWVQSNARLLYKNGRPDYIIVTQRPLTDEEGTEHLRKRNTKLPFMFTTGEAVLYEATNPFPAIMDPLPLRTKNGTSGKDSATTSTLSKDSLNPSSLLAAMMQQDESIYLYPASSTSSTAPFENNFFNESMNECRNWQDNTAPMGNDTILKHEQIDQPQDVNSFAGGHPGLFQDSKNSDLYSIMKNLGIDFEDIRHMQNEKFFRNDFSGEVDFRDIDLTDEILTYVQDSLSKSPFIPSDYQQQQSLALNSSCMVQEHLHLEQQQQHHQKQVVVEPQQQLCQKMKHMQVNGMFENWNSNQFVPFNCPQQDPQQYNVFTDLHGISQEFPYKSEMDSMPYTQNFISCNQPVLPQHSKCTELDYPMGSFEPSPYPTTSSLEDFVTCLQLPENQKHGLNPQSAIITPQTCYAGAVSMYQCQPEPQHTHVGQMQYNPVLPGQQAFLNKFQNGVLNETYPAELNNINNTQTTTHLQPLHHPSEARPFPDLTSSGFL
# NF-kB expr up = compounds increasing NF-kB expression in human neuronal cells; fold change at 12.5 µM; NF-kB reporter expression; active compounds read high; AID 1239; actives 1.6% (n = 190,000); in the data active means fold change above about 3.3
# STAT1 act = increases IFN-gamma driven STAT1 reporter signal. NIH 3T3 STAT1-luciferase reporter, luminescence; 100% = IFN-gamma alone, no compound. activation (% of control), % at 5.5 µM. actives 2.6% (n = 200,000). AID 932;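 active means activation above the screen-wide mean activation plus 3 SD, cut at about 130% in these data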;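 further: raw ratio to IFN-gamma control signal so 100% means no change and 0% no light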
# MDM2 E3 inh = Mdm2 E3 ligase (human) inhibition; Q00987; cell-based MDM2 ubiquitination luciferase reporter, 2 h; 0 = plate control, 100 = twice control, blank-subtracted; signal enhancement, % at 5 µM; actives 0.11% (n = 210,000);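 active means signal enhancement of 30% or more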;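 further: luminescence tracks abundance of the self-degrading MDM2-luciferase fusion protein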
#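 system = mammalian cells stably expressing self-ubiquitinating, self-degrading MDM2 E3–luciferase fusion | quantity = 2000 cells per well seeded | incubation = 4 h cell settling then 2 h compound exposure, 37 °C | signal = SteadyLite luminescence, 15 min reagent step | benchmarks = plate control and blank wells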
# PERK inh = inhibitors of human PERK kinase | CHO PERK-DD fusion, SEAP luminescence translation reporter | inhibition, % at 5.6 µM | actives 0.17% (n = 220,000);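 active means inhibition above the mean inhibition of all tested compounds plus 3 SD, set separately per screening campaign, cut at about 2.9% in these data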;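 further: PERK kinase domain activated by AP20187 dimerizer at 100 nM; 0% = DMSO with dimerizer and 100% = rapamycin at 8.4 µM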
# APP 5'UTR act = activates APP 5'UTR luciferase reporter; SH-SY5Y APP 5'UTR luciferase reporter, luminescence; zero percent = DMSO vehicle wells; activation, % at 2 µM; actives 1% (n = 190,000); AID 1276;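 active means activation above a set limit, based on mean plus 3 SD of controls, cut at about 140% in these data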
# * marks the source's active call; other numbers are inactive results; nt = no result given. Shown are actives, neighbours in structure and some others; about 4.5% of the full set was active somewhere.
SMILES,AHR act,NF-kB expr up,STAT1 act,MDM2 E3 inh,PERK inh,APP 5'UTR act
O=C1NC(c2ccc(Br)cc2)Nc2sc3c(c21)CCC3 (stereo not drawn),77*,1.4,103,-6,0,19
O=C(N/N=C/c1cc2c(cc1Br)OCO2)c1c[nH]c2ccccc12,14,0.91,143*,0,0,94
CCOc1ccc(NC(=NCc2ccc3c(c2)OCO3)SC2CC(=O)N(c3ccc(C(=O)O)cc3)C2=O)cc1 (stereo not drawn),-2,1,95,-1,1,-15
Cc1ccc(-c2cc(-c3ccc4c(c3)OCO4)c(C#N)c(N)n2)o1,75*,0.79,98,-3,1,2
N#CC(C#N)=C/C=C(\Nc1ccc(Cl)cc1)c1ccc(Cl)cc1,120*,nt,nt,nt,1,nt
C=CCNC(=O)c1c(Cl)cnn1-c1ccc(C)cc1,23,3.2,139*,-9,1,104
CCCS(=O)(=O)n1nc(-c2ccc(OC)cc2)cc1N,25,1.4,110,-10,0,13
COc1ccc(-c2oc(=O)c3cc(OC)c(OC)cc3c2-c2ccc3c(c2)OCO3)cc1,25,nt,nt,nt,nt,nt
CCC(C)(C)n1nnnc1C(c1ccc(O)cc1)N1CCc2ccccc2C1 (stereo not drawn),4,0.98,99,-10,-1,2
COc1ccc(OC)c(NC(=O)c2sc3ncnc(N4CCN(c5ccccn5)CC4)c3c2C)c1,-4,nt,nt,nt,nt,nt
Cc1noc(C)c1CSCC(=O)Nc1ccc(S(C)(=O)=O)cc1,1,nt,nt,nt,nt,nt
CCOc1cc(N2CCOCC2)c(OCC)cc1NC(=O)c1ccc(-n2ccnc2)c([N+](=O)[O-])c1,3,nt,nt,nt,nt,nt
Brc1cccc(CNCC2CCCO2)c1 (stereo not drawn),2,nt,nt,nt,nt,nt
O=c1cc(-c2ccccc2)[nH]c2ccccc12,3,2.5,108,1,0,-93
Cc1c(NC(=O)COC(=O)CCc2c[nH]c3ccccc23)c(=O)n(-c2ccccc2)n1C,-1,nt,nt,nt,nt,nt
CN1CCSc2ccc(C(=O)Nc3cccc(F)c3)cc21,126*,nt,nt,-14,-1,nt
O=C(Cc1ccc(S(=O)(=O)N2CCOCC2)s1)Nc1cc(Cl)ccc1Cl,92*,nt,nt,nt,nt,nt
NC(=O)CCCn1c(C(=O)c2cc(Cl)c(N)c(Cl)c2)c2ccc(C(F)(F)F)cc2[n+]1[O-],55*,nt,nt,nt,nt,nt
Cc1cc(Br)cc(/C=N/NC(=O)c2ccc3c(c2)OCO3)c1O,62*,nt,nt,nt,nt,nt
Cc1cc(-c2ccc(Br)cc2)n[nH]1,16,1.5,137*,-15,2,25
CCN(CC)c1ccc2c(Cl)c(Br)c(=O)oc2c1,53*,1.6,86,-16,0,-5
CN1CCN(C(=O)c2cccc(COc3cc(Cl)ccc3Cl)c2)CC1,14,1.4,113,15,0,60
Cc1ccc(N/C=C/C(=O)c2ccccc2)cc1Br,55*,nt,nt,nt,nt,nt
Nc1nc(N2CCN(C(=O)c3ccco3)CC2)nc2ccccc12,29,1.6,110,-2,-1,20
COc1ccc(CCC(=O)NNC(=S)NCc2ccc(F)cc2)cc1,0,1.1,95,-3,2,7
SMILES,AHR act,NF-kB expr up,STAT1 act,MDM2 E3 inh,PERK inh,APP 5'UTR act
C/C(=N\NC(=O)c1nn(C)cc1Br)c1cccc(NC(=O)C(C)(C)C)c1,12,1.3,102,-4,0,35
COc1ccc(-c2cc(C(F)(F)F)n3nc(C)cc3n2)cc1,13,0.96,107,-4,1,-9
CCOc1ccc(C(=O)Nc2c(C(N)=O)oc3ccccc23)cc1,46,0.67,103,6,-1,-8
Cn1c(C(=O)NCC2CCCO2)cc2oc3ccccc3c21 (stereo not drawn),-4,2.3,144*,-15,0,117
Cc1ccc2c(c1)N=C(c1ccccc1)CC(C(Cl)Cl)=N2,62*,nt,nt,-26,-1,nt
C=CCn1c(=O)c(C(=O)NCCc2ccc(Cl)cc2)c(O)c2cc(OC)c(OC)cc21,3,nt,nt,nt,nt,nt
CC(=O)CSc1nc2cc3c(cc2cc1C#N)OCCO3,-1,5.7*,86,-55,1,101
CCN1CCN(c2ccc(NC(=O)CCc3c(C)nc4c(-c5ccc(F)cc5)c(C)nn4c3C)cc2)CC1,2,0.5,100,-5,0,0
COc1ccccc1OCCN1CSC(=S)N(C)C1,23,6.6*,107,-9,0,-5
CC(C)OCC(O)CCc1n[nH]c(=S)n1-c1ccccc1 (stereo not drawn),-1,1.1,94,-3,0,nt
CCCOc1ccc(C(=O)Nc2ccc(Cl)cn2)cc1,-12,8.6*,102,3,0,137*
FC(F)(F)c1ccc(-c2csc(-c3ccno3)n2)cc1,63*,nt,nt,-17,1,nt
c1ccc2nc(-c3ccc(N4CCOCC4)cc3)ccc2c1,24,2.4,38,-20,0,nt
CCOC(=O)c1c(C)[nH]c(C)c1S(=O)(=O)N(C)CC(=O)Nc1ccccc1,9,nt,nt,nt,nt,nt
Cc1ccsc1C1NC(=O)c2ccccc2N1 (stereo not drawn),17,1.4,103,-6,1,-2
COc1ccc(-c2sc3ccc(N4CCOCC4)cc3c2C#CC(C)(C)O)cc1,49*,nt,nt,nt,nt,nt
O=C(Nc1ccccc1)c1ccc(-c2ccccc2Cl)o1,29,1.8,107,nt,0,85
Cc1cc(C)c2c(N)c(C(=O)c3cccc(Cl)c3)sc2n1,48*,0.63,118,-1,0,9
C/C(CC(=O)NC(C)(C)C)=N\NC(=O)c1ccccc1N,13,1.3,129*,-16,0,35
CCOC(=O)Cc1ccc2sc(-c3ccccc3)nc2c1,-1,9.4*,139*,-27,0,178*
CC(C)(C)c1ccc(C(=O)Nc2ccc(Cl)cc2)cc1,-9,1.6,130*,-7,0,126
COc1ccccc1CNC(=O)[C@H](C)NC(=O)C1CCN(C(=O)[C@@H](N)CCSC)CC1,-1,nt,nt,nt,nt,nt
CCCCNc1nc(Nc2ccc(C)c(Cl)c2)c2cnn(C)c2n1,79*,nt,nt,nt,nt,nt
CCOC(=O)c1sc(=NC(=O)c2cccs2)n(C)c1C,38,5.4*,133*,-19,0,141*
O=C(Cc1ccc(Cl)cc1)Nc1ccc(CN2CCCCC2)cc1,-3,nt,nt,-5,-1,nt
SMILES,AHR act,NF-kB expr up,STAT1 act,MDM2 E3 inh,PERK inh,APP 5'UTR act
O=C(Nc1cccnc1Cl)c1ccc2c(Cl)c3c(nc2c1)CCC3,nt,5.9*,135*,-34,0,242*
Cc1cc(NC(=O)c2cc(-c3ccccc3)on2)no1,-3,1.8,102,-30,0,-6
COCCNC(=O)c1c(N)n(/N=C/c2ccc(F)cc2)c2nc3ccccc3nc12,6,nt,nt,-14,2,nt
COc1cc(CCN2C(=O)c3cccc4cccc(c34)C2=O)c(S(=O)(=O)N2CCC(C)CC2)cc1OC,18,0.28,100,-14,0,0
N/C(Cc1nc(-c2ccc(Br)cc2)cs1)=N\O,54*,1.7,115,-4,1,12
COCCn1c(=NC(=O)c2ccc(S(=O)(=O)N3CCCc4ccccc43)cc2)sc2cc(S(C)(=O)=O)ccc21,1,1.5,100,42*,0,24
COc1ccc(Cl)cc1NC(=O)C/C(C)=N/NC(=O)Cc1ccccc1,20,1.1,109,0,0,33
